# Insulin prom act: activators of insulin promoter-driven GFP, primary screen, imaging, TRM-6 cells (human fetal islet line), eGFP reporter, cell count; plate-scaled: unstimulated 0, stimulated control 100; activation, % at 2 µM; 130,000 compounds, 0.81% hits;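 active means activation at 2 µM above a set limit, confirmed on inspection of the cell images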;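 further: share of cells whose green reporter signal exceeds an intensity cutoff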
#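 System – TRM-6 insulin promoter–eGFP reporter cells · Probe or stimulus – 0.75 µM tamoxifen as reporter inducer · Dosing – single-point 2 µM compound dose · Incubation – tamoxifen pre-incubation 15 h overnight, then compound exposure 48 h at 37 °C · Measured by – fixed-cell fluorescence microscopy, eGFP plus Hoechst · Evaluation – percent GFP-positive cells normalized to per-plate controls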
# Numbers without * were called inactive; [ ] = another dose, or the depositor's remark. This excerpt belongs to a sample that is enriched for hits.
SMILES,Insulin prom act
COc1ccc(NC(=O)CSc2n[nH]c(N)n2)cc1OC,331.6*
C[N+]1(CCOc2ccc([N+](=O)[O-])cc2)CCOCC1,0.0
CC(C)OCc1c(C(=O)OC/C(O)=C(\C#N)c2nc3ccccc3[nH]2)oc2ccccc12,0.0
COc1cc(C2NC(=O)NC(C)=C2C(=O)OC(C)C)ccc1OC(=O)c1ccco1 (stereo unspecified),157.1
COc1ccc(N(C(=O)c2ccco2)S(=O)(=O)c2cc(OC)ccc2OC)cc1,0.0
O=C(CN1CCN(C/C=C/c2ccccc2)CC1)Nc1cc([N+](=O)[O-])ccc1Cl,8.1
COC(=O)c1cn(NC(=O)c2ccc(OC)c(OC)c2)c(=O)c2ccccc12,6.8
O=S(=O)(NC1CCCCC1NS(=O)(=O)c1ccc(F)cc1)c1ccc(F)cc1 (stereo unspecified),513.3*
CCCCNC(=S)NNC(=O)c1ccc(Br)o1,-7.1
CCOc1cc(NC(=S)NCC(C)C)c(OCC)cc1NC(=O)c1cccs1,-6.8
CC(C)C[C@H](NC(=O)OC(C)(C)C)C(=O)N1CCC(C(=O)N[C@@H](Cc2ccccc2)C(=O)O)CC1,-40.0
Cc1ccc(Cc2nnc3n(-c4ccccc4)nc(C(=O)c4ccccc4)n3c2=O)cc1,0.0
COc1ccccc1NS(=O)(=O)c1cc([N+](=O)[O-])ccc1N/N=C/c1c[nH]c2ccccc12,263.6*
CCOc1cccc(-c2cc(C(=O)N3N=C(C)CC3(O)C(F)F)c3ccccc3n2)c1 (stereo unspecified),5.6
CCN1/C(=C\C=C(C(C)=O)C(C)=O)Sc2ccccc21,669.2*
S=C(Nc1ccc(Oc2ccc(NC(=S)NC3CCCCC3)cc2)cc1)NC1CCCCC1,0.0
CCOc1ccc2ccccc2c1/C=N/NC(=O)CC1(C)OCCCO1,0.0
CCCCn1c(N)c(N(CC(C)C)C(=O)CN(C)Cc2cccc(OC)c2)c(=O)[nH]c1=O,7.1
O=C(c1ccco1)N1CCN(CC(O)Cn2c3ccccc3c3ccccc32)CC1 (stereo unspecified),-6.5
Cc1ccc(NC(=O)C2(C)Cc3ccccc3C(=O)O2)cc1 (stereo unspecified),0.0
O=[N+]([O-])c1ccc(-c2nnc(CSc3nc(-c4ccccc4)nc4ccc(F)cc34)o2)cc1,-5.6
Clc1ccc(OCc2nnc(-c3ccccc3Br)o2)c(Cl)c1,120.0*
COc1ccc(Cc2nnc(NC(=O)Cn3cnc4c3c(=O)n(C)c(=O)n4C)s2)cc1,234.9
O=C(Cc1ccccc1)N1CCN(C(=O)c2ccco2)CC1,528.6*
Cc1ccc2c(c1)C1(OCCO1)C(=O)N2,-8.3
SMILES,Insulin prom act
Cc1nn(-c2cc(N3CCOCC3)ccc2N)c(=O)c2ccccc12,5.6
CC1(C)CC(=O)c2cnc(NC(=O)CSc3nc4ccccc4o3)nc2C1,523.1*
COc1cc(NC(=S)NCCN2CCOCC2)cc(OC)c1,-64.3
Cc1c(O)c(=O)ccn1Cc1ccccc1,257.1*
Cc1cc(C(C)(C)C)ccc1OCCOCCN1CCCC1,-5.9
CCCCn1c(=O)n(CC(=O)Nc2ccc(OC)c(Cl)c2)c(=O)c2c1nc(CO)n2CCC,5.4
CN(C)c1ccc(NC(=O)CC2NCCNC2=O)cc1 (stereo unspecified),487.5*
O=C(O)C(Cc1c[nH]c2ccccc12)N1C(=O)C2C3c4ccccc4C(c4ccccc43)C2C1=O (stereo unspecified),-5.6
C/C(=N\NC(=O)CN1CCOCC1)C(C)(C)C,8.3
CN(CCc1cnn(C)c1)Cc1cn[nH]c1-c1ccc(-c2ccccc2)cc1,-8.7
C=CCn1c(SCC(=O)Nc2nnc(CC)s2)nnc1-c1ccco1,-7.7
Cc1ccc(-c2nnn(CC(=O)N(Cc3cccs3)C(C(=O)NCC3CCCO3)c3ccco3)n2)o1 (stereo unspecified),117.4
C=CCOc1c(CNc2cccc(C(=O)O)c2)cccc1OCC,3.3
Cc1nnc(NC(=O)c2sc3nc(-c4cccs4)cc(C(F)(F)F)c3c2N)s1,106.8*[may fluoresce]
COc1cccc(CNC(=O)C2=C(C)C(=O)OC23CCC(C)CC3)c1 (stereo unspecified),0.0
O=C(CCc1nc2ccccc2c(=O)[nH]1)OCC(=O)c1ccc(C2CCCCC2)cc1,0.0
CCC(C)(C)NC(=O)C(c1cccn1C)N(C(=O)Cn1nnc2ccccc21)c1ccc(OC)cc1OC (stereo unspecified),169.8
O=c1oc(-c2ccccc2NS(=O)(=O)c2ccc3ccccc3c2)nc2ccccc12,8.3
N#CCCN(C(=O)CSc1ccc2c(c1)OCCO2)c1ccc(F)cc1,4.3
Cc1ccc(S(=O)(=O)Nc2cccc(C(=O)Nc3cc(C)ccn3)c2)cc1,6.7
O=C(c1ccco1)N1CCN(S(=O)(=O)Cc2ccc(Cl)cc2)CC1,420.0*
CC1CCN(C(=O)CSc2nnc(Cc3cccn3C)n2-c2ccc(F)cc2)CC1,-71.4
CCCc1cc(=O)n2c([nH]c3ccccc32)c1C#N,7.1
O=C(Nc1ccncc1)c1cccs1,-9.7
O=C(Cn1c(-c2ccccc2)noc1=O)Nc1ccc(N2CCCCCC2)cc1,6.7
SMILES,Insulin prom act
O=C(N/C(=C/c1cccs1)C(=O)N1CCOCC1)c1ccccc1,7.1
CCn1c(Cc2ccccc2)nnc1SCC(=O)Nc1ccc(N2CCOCC2)c(Cl)c1,376.9
CCOC(=O)C1(C)/C(=N/Nc2ccccc2Cl)C(=O)C(=O)N1c1ccccc1 (stereo unspecified),-78.6
N#Cc1c(N2CCN(C(=O)c3ccccc3)CC2)nc(-c2ccccc2)c2c1CCCC2,79.3*
Oc1ccc(CN2CCCCC2)c2cccnc12,388.9
COc1ccc(/C=N\NC(=O)c2cccc(Br)c2)c(OC)c1,-7.1
C=CCc1cc(C=O)cc(OC)c1OCc1c(Cl)cccc1Cl,9.7
CC(=O)c1cn(CC(=O)NCc2cccnc2)c2ccccc12,5.3
Cc1nn(-c2cc(N3CCCC3)ccc2[N+](=O)[O-])c(=O)c2ccccc12,133.9*
CCOC(=O)c1ccccc1NC(=O)COc1cc(=O)n(CC)c2ccccc12,306.7
C=C(C)COc1ccc2c3c(c(=O)oc2c1OCC(=C)C)CCC3,142.9*
COC(=O)c1ccc(OC)c(CSc2nnc(-c3ccc(C(C)(C)C)cc3)o2)c1,508.3*
Cc1ccc(S(=O)(=O)NCC2NCCc3ccccc32)cc1 (stereo unspecified),0.0
CCN1CC=C2C(C#N)=C(N)C(C#N)(C#N)[C@H](c3cccc(OC)c3OC)[C@H]2C1,614.3*
O=C(c1ccco1)N1CCN(C(c2ccc(Cl)cc2)c2nnnn2Cc2ccccc2)CC1 (stereo unspecified),6.7
C=C(C)c1cccc(C(C)(C)NC(=O)Nc2ncccn2)c1,-2.9
O=C(O)c1sc2cccc(Cl)c2c1Cl,-3.7
Nc1c(C(=O)NCc2ccccc2)sc2nc(N3CCOCC3)c3c(c12)CCCC3,7.7
CCCC(C)NC(=S)Nc1cc(C)cc(C)c1 (stereo unspecified),0.0
COc1ccccc1NC(=S)N1CCN(C/C=C/c2ccccc2)CC1,194.1
COC(=O)c1cn(NC(=O)c2cccc(F)c2)c(=O)c2ccccc12,-6.5
O=C(O)CSc1nc(C(F)(F)F)cc(=O)n1-c1ccccc1,0.0
CCNC(=O)c1ccc(N(C)S(=O)(=O)c2cccs2)cc1,0.0
CCOc1ccc(NS(=O)(=O)c2ccc(OC)c(NC(=O)c3ccc4c(c3)OCCO4)c2)cc1,0.0
COc1ccc(F)cc1S(=O)(=O)N1CCCC(C)C1 (stereo unspecified),-9.4
O=C(COc1ccc(Cl)c(Cl)c1)NN1C(=O)C2C(C1=O)C1C=CC2C12CC2 (stereo unspecified),5.9
Cc1cc(NC(=O)c2ccc3c(c2)OCO3)no1,-84.8
COc1ccc(NC(=O)CSc2nnc(-c3ccncc3)n2C)cc1,0.0
CC(C)(C)NC(=O)c1ccc2c(c1)N(CC(=O)N1CCN(c3ccccc3F)CC1)C(=O)C(C)(C)O2,0.0
Cc1cccc(N(NC(=O)C(C)(C)O)C(=O)c2ccccc2)c1,0.0
